From ChEMBL document CHEMBL3621067, “Antihyperlipidemic morpholine derivatives with antioxidant activity: An investigation of the aromatic substitution” (Bioorg Med Chem, 2015)

Assays:
Rattus norvegicus [1] = test: Antihypercholesterolemic activity in Triton WR1339-induced hyperlipidemic rat assessed as reduction in plasma LDL-C level at 56 umol/kg, ip dosed 1 hr after Triton WR1339 challenge and measured 24 hrs post dose relative to control; type: functional
Outline: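 Rats, housed at 22 °C on a 12 h light/dark cycle with free chow and water, given Triton WR1339 to induce acute hyperlipidemia (established 24 h later). Compound given ip at 56 μmol/kg. Plasma LDL measured in duplicate and expressed as % decrease versus hyperlipidemic controls; mean of 8–10 rats per compound.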

Rattus norvegicus [2] = test: Antihyperlipidemic activity in Triton WR1339-induced hyperlipidemic rat assessed as reduction in plasma total cholesterol at 56 umol/kg, ip dosed 1 hr after Triton WR1339 challenge and measured 24 hrs post dose relative to control; type: functional
Outline: (§1)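 Rats given Triton WR1339 to induce acute hyperlipidemia, established 24 h later; compounds given ip at 56 μmol/kg. Animals held at 22 °C on a 12 h light/dark cycle with free chow and water. Plasma lipids measured in duplicate; values are the mean of 8–10 rats per compound, expressed as % decrease versus hyperlipidemic controls; significance by Student's test.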

Squalene synthase = target: T1, Squalene synthase (Rattus norvegicus, UniProt Q02769); test: Inhibition of squalene synthase in rat liver microsomes assessed as reduction in conversion of [3H]farnesyl pyrophosphate to squalene incubated for 30 mins by liquid scintillation counting
T1 sequence (Q02769 whole entry): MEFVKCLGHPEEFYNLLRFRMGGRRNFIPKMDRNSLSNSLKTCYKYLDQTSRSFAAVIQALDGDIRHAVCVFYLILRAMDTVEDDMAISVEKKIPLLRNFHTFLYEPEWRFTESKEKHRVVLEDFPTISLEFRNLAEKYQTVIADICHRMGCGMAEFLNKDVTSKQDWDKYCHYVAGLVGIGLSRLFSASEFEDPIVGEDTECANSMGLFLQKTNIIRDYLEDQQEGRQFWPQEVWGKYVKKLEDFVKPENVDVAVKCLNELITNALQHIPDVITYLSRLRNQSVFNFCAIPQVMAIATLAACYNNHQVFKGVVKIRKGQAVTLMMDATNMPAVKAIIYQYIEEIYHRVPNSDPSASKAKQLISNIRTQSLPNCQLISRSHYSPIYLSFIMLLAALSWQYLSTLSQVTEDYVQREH

[3] = target: T2, Squalene synthase (Rattus norvegicus) (UniProt Q02769); test: Inhibition of squalene synthase in rat liver microsomes assessed as reduction in conversion of [3H]farnesyl pyrophosphate to squalene at 10 uM […] by liquid scintillation counting method
T2 sequence (whole entry): T1 sequence (Q02769 whole entry)

Rattus norvegicus [4] = test: Antihyperlipidemic activity in Triton WR1339-induced hyperlipidemic rat assessed as reduction in plasma triglyceride level at 56 umol/kg, ip dosed 1 hr after Triton WR1339 challenge and measured 24 hrs post dose relative to control; type: functional; outline: as §1
Liver = test: Antioxidant activity in rat heat-inactivated rat hepatic microsomes assessed as inhibition of TBAR level incubated for 45 mins by spectrophotometry; type: functional; details: 0.75 h
Outline: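 Heat-inactivated liver microsomes from untreated rats (2.5 mg protein/mL, 4 mM fatty acid residues) with 0.2 mM ascorbic acid in Tris–HCl/KCl (50/150 mM, pH 7.4); compounds in DMSO, 10 μM to 1 mM. Incubated at 37 °C for 45 min; TBAR read at 535 against 600 nm. Run in duplicate; IC50 is the mean concentration giving 50% inhibition of control peroxidation.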

[5] = target: T2, Squalene synthase (Rattus norvegicus); test: Inhibition of squalene synthase in rat liver microsomes assessed as reduction in conversion of [3H]farnesyl pyrophosphate to squalene at 50 uM incubated for 30 mins by liquid scintillation counting
Outline: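 Rat liver microsomes (18 μg protein/mL) in 50 mM phosphate, pH 7.4, with 10 mM MgCl2 and 0.5 mM NADPH; compounds in ethanol. Preincubated 10 min at 37 °C, then started with [3H]FPP (0.5 μM, 0.27 Ci/mmol) for 10 min at 37 °C. Stopped with 15% ethanolic KOH, heated 65 °C for 30 min, extracted into petroleum ether, and squalene counted by scintillation. Run in duplicate.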

Row | SMILES | inhibition in vivo at 56 µmol/kg (Rattus norvegicus [1]) [%] | inhibition in vivo at 56 µmol/kg (Rattus norvegicus [2]) [%] | IC50 (Squalene synthase) [µM] | inhibition [3] [%] | inhibition in vivo at 56 µmol/kg (Rattus norvegicus [4]) [%] | IC50 (Liver) [µM] | inhibition [5] [%]
1 | CN1CCOC(O)(c2ccc3c(ccc4ccccc43)c2)C1 (stereo unspecified) | 52 | 58 | 8.8 | 48 | 69 | 174 | 
2 | CN1CC(O)(c2ccc(-c3ccc(C(C)(C)C)cc3)cc2)OC2CCCCC21 (stereo unspecified) |  | 17 |  | 67 | 15 | 214 | 
3 | OC1(c2ccc(-c3nccs3)cc2)CN2CCCCC2CO1 (stereo unspecified) |  | 21 |  |  | 58 | 1000 | 35
4 | CN1CC(O)(c2ccc3c(ccc4ccccc43)c2)OC2CCCCC21 (stereo unspecified) | 20 | 49 | 5.5 | 76 | 59 | 191 | 
5 | CN1CC(O)(c2ccc(-c3ccc([N+](=O)[O-])cc3)cc2)OC2CCCCC21 (stereo unspecified) |  | 62 |  |  | 20 | 57 | 
6 | OC1(c2ccc3c(ccc4ccccc43)c2)CN2CCCCC2CO1 (stereo unspecified) | 53 | 40 | 0.7 | 87 | 66 | 198 | 
7 | CC(C)(C)c1ccc(-c2ccc(C3(O)CN4CCCCC4CO3)cc2)cc1 (stereo unspecified) |  | 64 |  | 40 | 59 | 410 | 
8 | CN1CCOC(O)(c2ccc(C3CCCCC3)cc2)C1 (stereo unspecified) | 36 | 44 | > 100 | 0 | 34 | 190 | 
9 | O=[N+]([O-])c1ccc(-c2ccc(C3(O)CN4CCCCC4CO3)cc2)cc1 (stereo unspecified) |  | 59 |  | 43 | 31 | 539 | 
10 | CN1CCOC(O)(c2ccc(-c3nccs3)cc2)C1 (stereo unspecified) |  |  |  |  |  |  | 30
11 | CCC(C)(C)C(=O)O[C@H]1C[C@@H](C)C=C2C=C[C@H](C)[C@H](CC[C@@H]3C[C@@H](O)CC(=O)O3)[C@H]21 [SIMVASTATIN] | 70 | 75 |  |  | 0 |  | 
12 | CN1CC(O)(c2ccc(-c3ccc(O)cc3)cc2)OC2CCCCC21 (stereo unspecified) |  | 54 |  | 61 | 48 | 135 | 
13 | CN1CCOC(O)(c2ccc(-c3ccc([N+](=O)[O-])cc3)cc2)C1 (stereo unspecified) |  | 41 |  | 29 | 44 | 73 | 
14 | CN1CC(O)(c2ccc(C3CCCCC3)cc2)OC2CCCCC21 (stereo unspecified) | 23 | 51 | 42 | 18 | 20 | 180 | 
15 | Oc1ccc(-c2ccc(C3(O)CN4CCCCC4CO3)cc2)cc1 (stereo unspecified) |  | 40 |  | 7 | 43 | 134 | 
16 | CN1CCOC(O)(c2ccc(-c3ccc(C(C)(C)C)cc3)cc2)C1 (stereo unspecified) |  | 45 |  | 61 | 47 | 91 | 
17 | OC1(c2ccc(C3CCCCC3)cc2)CN2CCCCC2CO1 (stereo unspecified) | 62 | 80 | 80 | 9 | 70 | 700 | 
18 | CN1CC(O)(c2ccc(-c3nccs3)cc2)OC2CCCCC21 (stereo unspecified) |  |  |  |  |  |  | 29
